According to ChEMBL document CHEMBL1155615, “Bioactive saponins from Swartzia schomburgkii from the suriname rainforest” (J Nat Prod, 2000):
In brackets after ≈: the same amount, converted by molar mass.

Assays:
Saccharomyces cerevisiae [1] = assay: Antimicrobial activity against Saccharomyces cerevisiae I138; format: functional
Saccharomyces cerevisiae [2] = assay: Antimicrobial activity against Saccharomyces cerevisiae J140; format: functional
Saccharomyces cerevisiae [3] = assay: Antimicrobial activity against Saccharomyces cerevisiae I353; format: functional
M109 = assay: Cytotoxicity against mouse M109 cells; format: functional, cell-based
Method in brief: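 In vitro antitumor cytotoxicity assay using the murine Madison lung carcinoma line M-109.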

CC1(C)CC[C@]2(C(=O)O)CC[C@]3(C)C(=CC[C@@H]4[C@@]5(C)CC[C@H](O[C@@H]6O[C@H](CO)[C@@H](O)[C@H](O)[C@H]6O[C@@H]6O[C@H](CO)[C@@H](O)[C@H](O)[C@H]6O)C(C)(C)[C@@H]5CC[C@]43C)[C@@H]2C1 [ACUTOSIDE A] was tested, and the IC12 (Saccharomyces cerevisiae [1]) was 75 µg/mL, the IC12 (Saccharomyces cerevisiae [2]) was 130 µg/mL and the IC12 (Saccharomyces cerevisiae [3]) was 110 µg/mL. For the same molecule, the IC50 (M109) was 28.7 µg/mL (≈ 36.7 µM).
With CC1(C)CC[C@]2(C(=O)O)CC[C@]3(C)C(=CC[C@@H]4[C@@]5(C)CC[C@H](O[C@@H]6O[C@H](CO)[C@@H](O)[C@H](O[C@@H]7O[C@H](CO)[C@@H](O)[C@H](O)[C@H]7O)[C@H]6O[C@@H]6O[C@H](CO)[C@@H](O)[C@H](O)[C@H]6O)C(C)(C)[C@@H]5CC[C@]43C)[C@@H]2C1 [ANCHUSOSID 2] the IC12 (Saccharomyces cerevisiae [1]) was 120 µg/mL, the IC12 (Saccharomyces cerevisiae [2]) was 200 µg/mL and the IC12 (Saccharomyces cerevisiae [3]) was 270 µg/mL.
Molecule CC1(C)CC[C@]2(C(=O)O)CC[C@]3(C)C(=CC[C@@H]4[C@@]5(C)CC[C@H](O[C@@H]6O[C@H](CO)[C@@H](O)[C@H](O[C@@H]7O[C@H](CO)[C@@H](O)[C@H](O)[C@H]7O)[C@H]6O[C@@H]6OC[C@@H](O)[C@H](O)[C@H]6O)C(C)(C)[C@@H]5CC[C@]43C)[C@@H]2C1 [SWARTZIATRIOSIDE] has an IC12 (Saccharomyces cerevisiae [1]) of 120 µg/mL, an IC12 (Saccharomyces cerevisiae [2]) of 260 µg/mL and an IC12 (Saccharomyces cerevisiae [3]) of 430 µg/mL. For the same molecule, the IC50 (M109) was 24.3 µg/mL (≈ 26.6 µM).
Work on CC1(C)CC[C@]2(C(=O)O)CC[C@]3(C)C(=CC[C@@H]4[C@@]5(C)CC[C@H](O[C@@H]6O[C@H](CO)[C@@H](O)[C@H](O[C@@H]7O[C@H](CO)[C@@H](O)[C@H](O)[C@H]7O)[C@H]6O)[C@@](C)(CO)[C@@H]5CC[C@]43C)[C@@H]2C1 yielded an IC12 (Saccharomyces cerevisiae [1]) of 400 µg/mL, an IC12 (Saccharomyces cerevisiae [2]) of 600 µg/mL and an IC12 (Saccharomyces cerevisiae [3]) of 1000 µg/mL. The IC50 (M109) was 15.5 µg/mL (≈ 19.4 µM).
With CC1(C)CC[C@]2(C(=O)O)CC[C@]3(C)C(=CC[C@@H]4[C@@]5(C)CC[C@H](O[C@@H]6O[C@H](CO)[C@@H](O)[C@H](O)[C@H]6O)[C@@](C)(CO)[C@@H]5CC[C@]43C)[C@@H]2C1 [Hederagenin-3-O-beta-D-glucopyranoside] the IC12 (Saccharomyces cerevisiae [1]) was 125 µg/mL, the IC12 (Saccharomyces cerevisiae [2]) was 200 µg/mL and the IC12 (Saccharomyces cerevisiae [3]) was 280 µg/mL.
